Experiments:
Cannabinoid receptor 1 [1] = target: T1, Cannabinoid receptor 1 (Homo sapiens, UniProt P21554); test: Agonist activity at recombinant human CB1 receptor expressed in HEK293 cells assessed as increase in beta arrestin recruitment measured after 2 to 3 hrs by PathHunter assay; type: functional, cell-based
Cannabinoid receptor 2 [2] = target: T2, Cannabinoid receptor 2 (Rattus norvegicus, UniProt Q9QZN9); test: Agonist activity at recombinant rat CB2 receptor expressed in HEK293 cells assessed as increase in beta arrestin recruitment measured after 2 to 3 hrs by PathHunter assay; type: functional, cell-based
T2 sequence (Q9QZN9 whole entry): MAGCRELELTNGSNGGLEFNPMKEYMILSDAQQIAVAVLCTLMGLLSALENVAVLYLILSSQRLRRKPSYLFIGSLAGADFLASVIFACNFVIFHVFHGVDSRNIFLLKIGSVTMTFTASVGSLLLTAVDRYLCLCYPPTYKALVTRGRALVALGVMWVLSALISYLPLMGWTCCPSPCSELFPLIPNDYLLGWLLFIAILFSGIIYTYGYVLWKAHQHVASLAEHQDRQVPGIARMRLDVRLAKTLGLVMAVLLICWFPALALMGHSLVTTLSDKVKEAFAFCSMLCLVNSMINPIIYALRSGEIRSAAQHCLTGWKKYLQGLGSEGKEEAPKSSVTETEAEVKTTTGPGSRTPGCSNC

[3] = target: T3, Cannabinoid receptor 2 (Rattus norvegicus) (UniProt Q9QZN9); test: Agonist activity at recombinant rat CB2 receptor expressed in HEK293 cells assessed as increase in beta arrestin recruitment measured after 2 to 3 hrs by PathHunter assay relative to CP55940; type: functional, cell-based
T3 sequence (whole entry): T2 sequence (Q9QZN9 whole entry)
Procedure, shortened: (§1)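 Beta-arrestin recruitment EC50 is the mean of three or more independent experiments (logSD < 0.4). Intrinsic activity (Emax) is expressed relative to CP-55,940 set at 100.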

Cannabinoid receptor 1 [4] = target: Cannabinoid receptor 1 (Rattus norvegicus, UniProt P20272); test: Agonist activity at recombinant rat CB1 receptor expressed in HEK293 cells assessed as increase in beta arrestin recruitment measured after 2 to 3 hrs by PathHunter assay; type: functional, cell-based
Chain of Cannabinoid receptor 1 (Rattus norvegicus, UniProt P20272) (P20272 whole entry): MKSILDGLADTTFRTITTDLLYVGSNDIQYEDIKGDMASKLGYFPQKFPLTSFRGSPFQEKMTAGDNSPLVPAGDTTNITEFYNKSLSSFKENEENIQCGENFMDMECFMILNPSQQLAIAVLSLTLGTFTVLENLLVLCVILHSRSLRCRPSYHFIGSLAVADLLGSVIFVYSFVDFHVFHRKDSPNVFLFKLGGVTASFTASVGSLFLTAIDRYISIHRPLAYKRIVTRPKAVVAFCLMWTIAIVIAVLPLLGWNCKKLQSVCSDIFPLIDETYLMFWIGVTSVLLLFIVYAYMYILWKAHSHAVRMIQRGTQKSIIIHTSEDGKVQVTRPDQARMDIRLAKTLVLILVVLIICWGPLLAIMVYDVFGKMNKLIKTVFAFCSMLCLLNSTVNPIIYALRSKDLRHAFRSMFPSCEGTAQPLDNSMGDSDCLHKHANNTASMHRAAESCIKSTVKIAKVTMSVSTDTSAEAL

[5] = Half life in human liver microsomes; type: ADME, microsome
[6] = Half life in rat liver microsomes; type: ADME, microsome
Cannabinoid receptor 2 [7] = target: T4, Cannabinoid receptor 2 (Homo sapiens, UniProt P34972); test: Agonist activity at recombinant human CB2 receptor expressed in HEK293 cells assessed as increase in beta arrestin recruitment measured after 2 to 3 hrs by PathHunter assay; type: functional, cell-based
T4 sequence (P34972 whole entry): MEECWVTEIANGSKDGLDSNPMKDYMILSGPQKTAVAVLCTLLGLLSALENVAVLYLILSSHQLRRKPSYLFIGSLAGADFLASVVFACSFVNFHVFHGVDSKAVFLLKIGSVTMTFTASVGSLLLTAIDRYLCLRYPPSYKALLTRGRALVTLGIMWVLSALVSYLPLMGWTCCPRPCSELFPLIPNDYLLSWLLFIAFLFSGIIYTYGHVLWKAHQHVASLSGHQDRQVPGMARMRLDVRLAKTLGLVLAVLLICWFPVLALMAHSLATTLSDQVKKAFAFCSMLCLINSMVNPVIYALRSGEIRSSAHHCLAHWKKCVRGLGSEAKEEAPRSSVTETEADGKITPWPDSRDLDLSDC

Cannabinoid receptor 2 [8] = target: T4, Cannabinoid receptor 2; test: Agonist activity at recombinant human CB2 receptor expressed in HEK293 cells assessed as increase in beta arrestin recruitment measured after 2 to 3 hrs by PathHunter assay relative to CP55940; type: functional, cell-based
[9] = Half life in mouse liver microsomes; type: ADME, microsome
[10] = Ratio of drug level in brain to plasma in Sprague-Dawley rat at 3 mg/kg, po measured after 2 hrs; type: ADME, organism-based; conditions: brain and plasma, read-out: BPR
[11] = target: Cannabinoid receptor 1 (Rattus norvegicus) (UniProt P20272); test: Agonist activity at recombinant rat CB1 receptor expressed in HEK293 cells assessed as increase in beta arrestin recruitment measured after 2 to 3 hrs by PathHunter assay relative to CP55940; type: functional, cell-based; procedure, shortened: as §1
Chain of Cannabinoid receptor 1 (Rattus norvegicus) (P20272 whole entry): as the sequence (P20272 whole entry) above

Cannabinoid receptor 1 [12] = target: T1, Cannabinoid receptor 1; test: Agonist activity at recombinant human CB1 receptor expressed in HEK293 cells assessed as increase in beta arrestin recruitment measured after 2 to 3 hrs by PathHunter assay relative to CP55940; type: functional, cell-based; procedure, shortened: as §1
[13] = target: T3, Cannabinoid receptor 2 (Rattus norvegicus); test: Induction of recombinant HA-tagged rat CB2 receptor internalization expressed in CHOK1 cells at 10 uM measured after 1 hr by time-resolved flow cytometry relative to CP55940; type: functional, cell-based
Rattus norvegicus [14] = test: Toxicity in Sprague-Dawley rat assessed as decrease in core body temperature at 0.3 mg/kg, po measured after 60 mins by rectal probe method; type: organism-based; conditions: in vivo, 1 h
Rattus norvegicus [15] = test: Toxicity in Sprague-Dawley rat assessed as change in body temperature up to 100 mg/kg, po; type: organism-based; conditions: in vivo
Rattus norvegicus [16] = test: Toxicity in Sprague-Dawley rat assessed as effect on locomotor activity up to 100 mg/kg, po; type: organism-based; conditions: in vivo

T1 sequence (P21554 whole entry): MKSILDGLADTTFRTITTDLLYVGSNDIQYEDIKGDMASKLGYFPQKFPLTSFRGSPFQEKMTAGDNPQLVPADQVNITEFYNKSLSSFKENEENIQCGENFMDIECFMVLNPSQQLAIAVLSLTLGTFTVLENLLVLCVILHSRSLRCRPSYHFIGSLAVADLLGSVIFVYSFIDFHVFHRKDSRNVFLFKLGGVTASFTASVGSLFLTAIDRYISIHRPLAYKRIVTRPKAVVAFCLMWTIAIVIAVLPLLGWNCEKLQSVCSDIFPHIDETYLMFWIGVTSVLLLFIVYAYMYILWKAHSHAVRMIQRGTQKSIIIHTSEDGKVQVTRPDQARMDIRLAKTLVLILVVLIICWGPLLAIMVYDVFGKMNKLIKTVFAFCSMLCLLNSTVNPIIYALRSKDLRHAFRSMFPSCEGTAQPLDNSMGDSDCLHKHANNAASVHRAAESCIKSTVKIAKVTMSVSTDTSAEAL

Row | Compound | EC50 (Cannabinoid receptor 1 [1]) | EC50 (Cannabinoid receptor 2 [2]) | Emax [3] | EC50 (Cannabinoid receptor 1 [4]) | half-life [5] | half-life [6] | EC50 (Cannabinoid receptor 2 [7]) | Emax (Cannabinoid receptor 2 [8]) | half-life [9] | Kp at 2 h [10] | Emax [11] | Emax (Cannabinoid receptor 1 [12]) | Activity [13] | Activity (Rattus norvegicus [14]) | Activity (Rattus norvegicus [15]) | Activity (Rattus norvegicus [16])
1 | O=C(NC1(C(F)(F)F)CC1)c1nn(-c2c[n+]([O-])ccn2)c2c1C[C@@H]1C[C@H]21 | > 10000 nM | 14.5 nM | 103% | > 10000 nM | > 1 h | > 1 h |  |  |  |  |  |  |  |  |  | 
2 | CC(C)(C)[C@@H](CO)NC(=O)c1nn(-c2cnccn2)c2c1C[C@@H]1C[C@H]21 | > 10000 nM | 53 nM | 95% | > 10000 nM | > 1 h | > 1 h | 59 nM | 107% | 0.4 h | 0.1 |  |  |  |  |  | 
3 | CC(C)(C)[C@@H](CO)NC(=O)c1nn(-c2cnccn2)c2c1C[C@H]1C[C@@H]21 | > 10000 nM | 21 nM | 78% | > 10000 nM | > 1 h | 0.633 h | 26 nM | 104% | 0.15 h |  |  |  |  |  |  | 
4 | CC1(NC(=O)c2nn(-c3c[n+]([O-])ccn3)c3c2C[C@@H]2C[C@H]32)CC1 | > 10000 nM | 290 nM | 81% | > 10000 nM |  |  | 91 nM | 102% |  |  |  |  |  |  |  | 
5 | O=C(N[C@H](CO)c1ccccc1)c1nn(-c2c[n+]([O-])ccn2)c2c1C[C@@H]1C[C@H]21 | > 10000 nM | 60 nM | 72% | > 10000 nM | > 1 h | > 1 h |  | 96% |  |  |  |  |  |  |  | 
6 | CC(C)[C@@H](CO)NC(=O)c1nn(-c2c[n+]([O-])ccn2)c2c1C[C@@H]1C[C@H]21 | > 10000 nM | 55 nM | 88% | > 10000 nM | > 1 h | > 1 h | 46 nM | 103% |  |  |  |  |  |  |  | 
7 | CC(C)(C)[C@@H](CF)NC(=O)c1nn(-c2c[n+]([O-])ccn2)c2c1C[C@@H]1C[C@H]21 | 1100 nM | 1.5 nM | 97% | 840 nM | > 1 h | > 1 h | 1.2 nM | 107% |  |  | 107% | 105% |  |  |  | 
8 | CC(C)(CO)NC(=O)c1nn(-c2cnccn2)c2c1C[C@H]1C[C@@H]21 |  |  | 85% |  | > 1 h | > 1 h |  |  | > 1 h |  |  |  |  |  |  | 
9 | O=C(NC1(CO)CCCC1)c1nn(-c2c[n+]([O-])ccn2)c2c1C[C@@H]1C[C@H]21 | > 10000 nM | 6.8 nM | 106% | > 10000 nM | > 1 h | > 1 h | 5.6 nM | 112% |  |  |  |  |  |  |  | 
10 | O=C(NC1(C(F)(F)F)CCC1)c1nn(-c2c[n+]([O-])ccn2)c2c1C[C@@H]1C[C@H]21 | > 10000 nM | 1.6 nM | 106% | > 10000 nM | > 1 h | > 1 h | 1.2 nM | 115% |  |  |  |  |  |  |  | 
11 | CC(C)[C@@H](CF)NC(=O)c1nn(-c2c[n+]([O-])ccn2)c2c1C[C@@H]1C[C@H]21 | 6100 nM | 6.4 nM | 87% | 2700 nM | > 1 h | > 1 h | 3.8 nM | 98% |  |  | 74% | 96% |  |  |  | 
12 | CC(C)(CO)NC(=O)c1nn(-c2ccc(F)cc2F)c2c1C[C@H]1C[C@@H]21 |  |  | 46% |  |  |  |  |  |  |  |  |  | 68% |  |  | 
13 | CC(C)(C)[C@H](CO)NC(=O)c1nn(-c2cnccn2)c2c1C[C@@H]1C[C@H]21 | > 10000 nM |  |  |  |  |  | 560 nM | 78% |  |  |  |  |  |  |  | 
14 | CCCCCCC(C)(C)c1ccc([C@@H]2C[C@H](O)CC[C@H]2CCCO)c(O)c1 [CP-55940] |  |  |  |  |  |  |  |  |  |  |  |  |  | Toxic |  | 
15 | O=C(N[C@@H](CO)C(F)(F)F)c1nn(-c2c[n+]([O-])ccn2)c2c1C[C@@H]1C[C@H]21 | > 10000 nM | 35 nM | 107% | > 10000 nM | > 1 h | > 1 h | 17.2 nM | 119% |  |  |  |  |  |  |  | 
16 | CC(C)(NC(=O)c1nn(-c2c[n+]([O-])ccn2)c2c1C[C@@H]1C[C@H]21)C(F)(F)F | > 10000 nM | 6.3 nM | 98% | > 10000 nM | > 1 h | > 1 h | 2.3 nM | 108% |  | 0.83 |  |  |  |  | Non-Toxic | Non-Toxic
17 | O=C(N[C@H](CO)C(F)(F)F)c1nn(-c2c[n+]([O-])ccn2)c2c1C[C@@H]1C[C@H]21 | > 10000 nM | 530 nM | 85% | > 10000 nM | > 1 h | > 1 h | 280 nM | 98% |  |  |  |  |  |  |  | 

— ChEMBL document CHEMBL4138258 (ACS Med Chem Lett, 2017)
